The source made the active and inactive calls. The calls are words filed in the database; no cut-off is given here.
Experiments:
[1] = Half life in human liver microsomes at 0.5 uM in presence of NADPH; type: ADME
In short: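 Test compound incubated with human liver microsomes (1 mg/ml) plus NADPH (1 mM) for 0–45 min. Reactions were stopped and parent remaining in supernatant was quantified by LC–MS/MS. T1/2 was taken from the plot of % remaining versus time. Omeprazole was run as a reference control.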

[2] = target: T1, 5-hydroxytryptamine receptor 6 (Homo sapiens, UniProt P50406); test: Antagonist activity at human cloned 5-HT6 receptor expressed in HeLa cells assessed as inhibition of 5-HT-stimulated conversion of [alpha-33P]ATP to [33P]cAMP; type: functional, cell-based
[3] = target: T1, 5-hydroxytryptamine receptor 6; test: Displacement of [3H]LSD from human cloned 5-HT6 receptor expressed in HeLa cells; type: cell-based
Brain = test: Drug uptake in rat brain at 10 mg/kg, ip; type: ADME, organism-based; design: dose 10 mg/kg, route intraperitoneal; details: in vivo, read-out: Drug uptake
In short: (§1)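 Rats received a single intraperitoneal dose of 10 mg/kg. Brain and plasma drug levels were measured 30 minutes post-dose, and the brain/plasma ratio was derived from them.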

[4] = Permeability of the compound; type: ADME; details: not told; read-out: permeability
[5] = Ratio of drug level in brain to plasma in rat at 10 mg/kg, ip; type: ADME, organism-based; design: dose 10 mg/kg, route intraperitoneal; details: read-out: BPR; in short: as §1
[6] = Oral bioavailability in rat; type: ADME, organism-based; details: in vivo

T1 sequence (P50406 whole entry): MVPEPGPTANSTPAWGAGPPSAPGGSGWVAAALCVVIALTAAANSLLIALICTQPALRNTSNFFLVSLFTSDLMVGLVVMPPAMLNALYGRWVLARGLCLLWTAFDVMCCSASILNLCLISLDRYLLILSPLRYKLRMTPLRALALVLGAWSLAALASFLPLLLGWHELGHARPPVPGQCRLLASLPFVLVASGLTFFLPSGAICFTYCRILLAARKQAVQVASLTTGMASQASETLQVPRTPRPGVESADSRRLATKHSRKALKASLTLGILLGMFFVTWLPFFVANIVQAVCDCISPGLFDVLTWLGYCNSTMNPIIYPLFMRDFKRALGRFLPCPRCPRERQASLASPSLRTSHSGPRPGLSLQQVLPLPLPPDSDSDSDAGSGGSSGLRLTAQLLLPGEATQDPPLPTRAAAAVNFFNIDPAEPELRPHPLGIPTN

CSc1nc2ccccn2c(=N)c1S(=O)(=O)c1ccc(C(C)(C)C)cc1
half-life at 0.5 µM [1]: 3.9 min | antagonist activity (active/inactive call) [2]: Active | IC50 [3]: 65 nM

Cc1ccc(Nc2nc3ccc(C)cn3c(=N)c2S(=O)(=O)c2ccccc2)nc1
antagonist activity (active/inactive call) [2]: Active | IC50 [3]: 60 nM

CSc1nc2ccccn2c(=N)c1S(=O)(=O)c1cc(C)c(Cl)cc1C
half-life at 0.5 µM [1]: 4.1 min | antagonist activity (active/inactive call) [2]: Active | IC50 [3]: 50 nM

CSc1nc2cc(C)ccn2c(=N)c1S(=O)(=O)c1ccccc1
antagonist activity (active/inactive call) [2]: Active | IC50 [3]: 41 nM

C[S+]([O-])c1nc2ccccn2c(=N)c1S(=O)(=O)c1ccccc1 (stereo unspecified)
antagonist activity (active/inactive call) [2]: Active | IC50 [3]: 250 nM

CSc1nc2ccccn2c(=O)c1S(=O)(=O)c1ccccc1
half-life at 0.5 µM [1]: 40 min | antagonist activity (active/inactive call) [2]: Active | IC50 [3]: 52 nM

CSc1nc2ccccn2c(=N)c1S(=O)(=O)c1ccc(OC(F)(F)F)cc1
half-life at 0.5 µM [1]: 2.8 min | antagonist activity (active/inactive call) [2]: Active | IC50 [3]: 420 nM

CSc1nc2c3ccccc3ccn2c(=N)c1S(=O)(=O)c1ccccc1
half-life at 0.5 µM [1]: 7.9 min | antagonist activity (active/inactive call) [2]: Active | IC50 [3]: 55 nM

COc1ccc2[nH]c([S+]([O-])Cc3ncc(C)c(OC)c3C)nc2c1 (stereo unspecified) [OMEPRAZOLE]
half-life at 0.5 µM [1]: 26 min

CSc1nc2c(C)cc(Br)cn2c(=N)c1S(=O)(=O)c1ccccc1
antagonist activity (active/inactive call) [2]: Active | IC50 [3]: 12 nM

CSc1nc2ccc(Cl)cn2c(=N)c1S(=O)(=O)c1ccccc1
antagonist activity (active/inactive call) [2]: Active | IC50 [3]: 28 nM

CSc1nc2c(Cc3ccccc3)cccn2c(=N)c1S(=O)(=O)c1ccccc1
half-life at 0.5 µM [1]: 5.5 min | antagonist activity (active/inactive call) [2]: Active | IC50 [3]: 330 nM

CSc1nc2ccccn2c(=N)c1S(=O)(=O)c1ccccc1Cl
antagonist activity (active/inactive call) [2]: Active | IC50 [3]: 11 nM

CSc1nc2c(C)cc(Cc3ccccc3)cn2c(=N)c1S(=O)(=O)c1ccccc1
antagonist activity (active/inactive call) [2]: Active | IC50 [3]: 60 nM

CSc1nc2ccccn2c(=N)c1S(=O)(=O)c1ccccc1
concentration (Brain): 1900 nM | Papp [4]: 17 ×10⁻⁶ cm/s | half-life at 0.5 µM [1]: 5.2 min | antagonist activity (active/inactive call) [2]: Active | Kp [5]: 1.2 | bioavailability [6]: < 1%

CSc1nc2ccc(C(N)=O)cn2c(=N)c1S(=O)(=O)c1ccccc1
antagonist activity (active/inactive call) [2]: Active | IC50 [3]: 8.8 nM

CSc1nc2ccc(C)cn2c(=N)c1S(=O)(=O)c1ccccc1
antagonist activity (active/inactive call) [2]: Active | IC50 [3]: 1.3 nM

N=c1c(S(=O)(=O)c2ccccc2)c(NCCO)nc2ccccn12
antagonist activity (active/inactive call) [2]: Active | IC50 [3]: 42 nM

C/N=c1/c(S(=O)(=O)c2ccccc2)c(SC)nc2ccccn12
half-life at 0.5 µM [1]: 2.8 min | antagonist activity (active/inactive call) [2]: Active | IC50 [3]: 120 nM

CSc1nc2ccccn2c(=N)c1S(=O)(=O)c1ccc2ccccc2c1
antagonist activity (active/inactive call) [2]: Active | IC50 [3]: 59 nM

CSc1nc2c3ncccc3ccn2c(=N)c1S(=O)(=O)c1ccccc1
antagonist activity (active/inactive call) [2]: Active | IC50 [3]: 57 nM

CSc1nc2ccccn2c(=N)c1S(=O)(=O)c1ccc(Cl)c(Cl)c1
half-life at 0.5 µM [1]: 3.1 min | antagonist activity (active/inactive call) [2]: Active | IC50 [3]: 18 nM

COc1nc2ccccn2c(=N)c1S(=O)(=O)c1ccccc1
half-life at 0.5 µM [1]: 13.7 min | antagonist activity (active/inactive call) [2]: Active | IC50 [3]: 21 nM

CSc1nc2ccc(F)cn2c(=N)c1S(=O)(=O)c1ccccc1
antagonist activity (active/inactive call) [2]: Active | IC50 [3]: 28 nM

CNc1nc2ccccn2c(=N)c1S(=O)(=O)c1ccccc1
half-life at 0.5 µM [1]: 7.2 min | antagonist activity (active/inactive call) [2]: Active | IC50 [3]: 2.4 nM

CCc1ccn2c(=N)c(S(=O)(=O)c3ccccc3)c(SC)nc2c1
antagonist activity (active/inactive call) [2]: Active | IC50 [3]: 80 nM

CCCc1ccn2c(=N)c(S(=O)(=O)c3ccccc3)c(SC)nc2c1
antagonist activity (active/inactive call) [2]: Active | IC50 [3]: 700 nM

CSc1nc2ccc(Br)cn2c(=N)c1S(=O)(=O)c1ccccc1
half-life at 0.5 µM [1]: 7.5 min | antagonist activity (active/inactive call) [2]: Active | IC50 [3]: 56 nM

CCOc1nc2ccccn2c(=N)c1S(=O)(=O)c1ccccc1
antagonist activity (active/inactive call) [2]: Active | IC50 [3]: 12 nM

CSc1nc2c(Br)cc(C)cn2c(=N)c1S(=O)(=O)c1ccccc1
antagonist activity (active/inactive call) [2]: Active | IC50 [3]: 126 nM

CCNc1nc2ccccn2c(=N)c1S(=O)(=O)c1ccccc1
antagonist activity (active/inactive call) [2]: Active | IC50 [3]: 2 nM

CSc1nc2c(C)cccn2c(=N)c1S(=O)(=O)c1ccccc1
antagonist activity (active/inactive call) [2]: Active | IC50 [3]: 3.4 nM

CSc1nc2ccccn2/c(=N\C(C)=O)c1S(=O)(=O)c1ccccc1
half-life at 0.5 µM [1]: 43 min | antagonist activity (active/inactive call) [2]: Active | IC50 [3]: 83 nM

CSc1nc2ccccn2c(=N)c1S(=O)(=O)c1ccc(F)cc1
half-life at 0.5 µM [1]: 3.1 min | antagonist activity (active/inactive call) [2]: Active | IC50 [3]: 22 nM

COC(=O)c1ccc2nc(SC)c(S(=O)(=O)c3ccccc3)c(=N)n2c1
antagonist activity (active/inactive call) [2]: Active | IC50 [3]: 470 nM

Reference: ChEMBL document CHEMBL3112552, “Structure activity relationship studies of 3-arylsulfonyl-pyrido[1,2-a]pyrimidin-4-imines as potent 5-HT₆ antagonists” (Bioorg Med Chem, 2014)
